Assay results as given in ChEMBL document CHEMBL3414450, “Synthetic phenylethanoid glycoside derivatives as potent neuroprotective agents” (Eur J Med Chem, 2015).
Calls of active or inactive are those of the source. No cut-off for these calls is given here.

What was measured:
[1] = system: PC-12; assay: Neuroprotective activity in rat PC12 cells assessed as decrease in H2O2-induced cell death at 100 uM incubated for 6 hrs prior to H2O2 challenge measured after 1 hr by MTT assay; assay type: functional, cell-based
Procedure, shortened: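 PC12 cells seeded at 1×10^5/well for 24 h. Pretreated 6 h with compound (100 μM; DMSO stock diluted in PBS), then challenged with 300 μM H2O2 for 1 h at 37 °C. MTT at 5 mg/mL for 4 h, DMSO solubilisation, A570. Survival is given as % of the PBS-treated control, mean ± SD, n = 3. Vitamin C was the positive control.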

[2] = system: PC-12; assay: Neuroprotective activity in rat PC12 cells assessed as decrease in 6-OHDA-induced cell death at 6.25 to 100 uM incubated for 6 hrs prior to 6-OHDA challenge measured after 24 hrs by MTT assay; assay type: functional, cell-based
Procedure, shortened: (§1)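 PC12 cells seeded at 1×10^5/well for 24 h, pretreated 6 h with compound (6.25–100 μM; DMSO stock diluted in PBS), then exposed to 100 μM 6-OHDA for 24 h at 37 °C. Viability read by MTT (5 mg/mL, 4 h), DMSO, absorbance 570 nm. Expressed as % of the PBS-treated control, mean ± SD, n = 3.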

[3] = system: PC-12; assay: Neuroprotective activity in rat PC12 cells assessed as decrease in 6-OHDA-induced cell death incubated for 6 hrs prior to 6-OHDA challenge measured after 24 hrs by MTT assay; assay type: functional, cell-based; procedure, shortened: as §1
[4] = system: PC-12; assay: Neuroprotective activity in rat PC12 cells assessed as decrease in 6-OHDA-induced early and late apoptosis at 6.25 to 25 uM incubated for 6 hrs prior to 6-OHDA challenge measured after 24 hrs by annexin V/propidium iodide staining-based fluorescence microscopic analysis; assay type: functional, cell-based
Procedure, shortened: (§2)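 PC12 cells on coverslips (1×10^5/well) pretreated 6 h with compound, then given 100 μM 6-OHDA for 24 h at 37 °C. After two PBS washes, stained with Annexin V-FITC/PI, each diluted 1:100 in binding buffer and mixed 1:1. Imaged by fluorescence microscopy (ex 488; em 515–545 and 575–635 nm). Apoptotic and necrotic cells counted in five fields, three separate groups. Edaravone was the positive control.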

[5] = system: PC-12; assay: Neuroprotective activity in rat PC12 cells assessed as decrease in 6-OHDA-induced intracellular ROS level incubated for 6 hrs prior to 6-OHDA challenge measured after 24 hrs by DCFH-DA dye-based spectrofluor analysis; assay type: functional, cell-based
Procedure, shortened: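 PC12 cells (1×10^5/well) pretreated 6 h with compound at several concentrations one day after seeding, then given 100 μM 6-OHDA for 24 h at 37 °C. Loaded with DCFH-DA (1:1000 in DMEM) for 30 min at 37 °C, 5% CO2, then washed three times with PBS. DCF fluorescence read at 488/525 nm in five fields per well. Untreated cells are set to 100%, mean ± SD, n = 3. Edaravone was the positive control.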

[6] = Cytotoxicity against rat PC12 cells assessed as cell viability at 100 uM incubated for 6 hrs prior to PBS treatment measured after 1 hr by MTT assay; assay type: cell-based; settings: pc-12, 1 h
[7] = system: PC-12; assay: Neuroprotective activity in rat PC12 cells assessed as decrease in 6-OHDA-induced apoptosis at 200 uM incubated for 6 hrs prior to 6-OHDA challenge measured after 24 hrs by annexin V/propidium iodide staining-based fluorescence microscopic analysis; assay type: functional, cell-based; procedure, shortened: as §2
[8] = system: PC-12; assay: Neuroprotective activity in rat PC12 cells assessed as decrease in 6-OHDA-induced early and late apoptosis at 6.25 to 50 uM incubated for 6 hrs prior to 6-OHDA challenge measured after 24 hrs by annexin V/propidium iodide staining-based fluorescence microscopic analysis; assay type: functional, cell-based; procedure, shortened: as §2
[9] = system: PC-12; assay: Neuroprotective activity in rat PC12 cells assessed as decrease in 6-OHDA-induced early and late apoptosis at 1.56 to 6.25 uM incubated for 6 hrs prior to 6-OHDA challenge measured after 24 hrs by annexin V/propidium iodide staining-based fluorescence microscopic analysis; assay type: functional, cell-based; procedure, shortened: as §2

SMILES | Activity [1] | Activity [2] | Activity [3] | Activity [5] | Activity [6] | other results
OC[C@H]1O[C@@H](OCCc2ccc(O)c(O)c2)[C@H](O)[C@@H](O)[C@@H]1O | Active | Active |  |  |  | 
COC(=O)[C@]1(OC)C[C@H](O)[C@@H](NC(=O)/C=C/c2ccc(O)c(O)c2)[C@H]([C@H](O)[C@H](O)CO)O1 | Active |  | Dose-dependent effect | Dose-dependent effect | Non-toxic | Activity [4]: Active
O=C(/C=C/c1ccc(O)c(O)c1)O[C@H]1[C@H](O)[C@@H](O)[C@H](OCCc2ccc(O)c(O)c2)O[C@@H]1CO | Active | Active |  |  |  | 
CC1=NN(c2ccccc2)C(=O)C1 |  |  |  |  |  | Activity [7]: inactive
O=C(/C=C/c1ccc(Cl)cc1)O[C@H]1[C@H](O)[C@@H](O)[C@H](OCCc2ccc(O)c(O)c2)O[C@@H]1CO | Active | Active |  |  |  | 
O=C(/C=C/c1ccc(F)c(F)c1)O[C@H]1[C@H](O)[C@@H](O)[C@H](OCCc2ccc(O)c(O)c2)O[C@@H]1CO | Active | Active |  |  |  | 
O=C(Cc1ccc(O)c(O)c1)O[C@H]1[C@H](O)[C@@H](O)[C@H](OCCc2ccc(O)c(O)c2)O[C@@H]1CO | Active |  | Dose-dependent effect | Dose-dependent effect | Non-toxic | Activity [8]: Active
O=C(/C=C/c1ccc(O)c(O)c1)OCCc1ccc(O)c(O)c1 | Active |  | Dose-dependent effect | Dose-dependent effect | Non-toxic | Activity [9]: Active
COc1ccc(/C=C/C(=O)O[C@H]2[C@H](O)[C@@H](O)[C@H](OCCc3ccc(O)c(O)c3)O[C@@H]2CO)cc1OC | inactive |  |  |  |  | 
